The results in this text go back to ChEMBL document CHEMBL1255265, “Linezolid and tiamulin cross-resistance in Staphylococcus aureus mediated by point mutations in the peptidyl transferase center” (2008).

In experiment [1] the test system is Escherichia coli. The experiment is described as follows: Antimicrobial activity wild type Escherichia coli SQ110 by agar dilution method. It is filed as functional. A general note: In agar dilution, organisms are placed on agar that contains the substance at set levels.
The subject of experiment [2] is Escherichia coli. The experiment is described as follows: Antimicrobial activity wild type Escherichia coli SQ110 by agar dilution method in presence of 16 ug/ml polymyxin B nonapeptide. The class given is functional. Put shortly: (§1)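 MIC by agar dilution following BSAC guidelines in Mueller-Hinton medium. For E. coli, the medium was supplemented with 16 μg/ml polymyxin B nonapeptide to permeabilize the gram-negative envelope.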

The test system of experiment [3] is Escherichia coli. The experiment is described as follows: Antimicrobial activity against Escherichia coli KM55-68 harboring G2576U mutation in 23S rRNA by agar dilution method in presence of 16 ug/ml polymyxin B nonapeptide. It is filed as functional. A digest of the protocol: as §1
In experiment [4] the test system is Escherichia coli. The experiment is described as follows: Antimicrobial activity against Escherichia coli KM74 harboring U2500A mutation in 23S rRNA by agar dilution method in presence of 16 ug/ml polymyxin B nonapeptide. The class given is functional. Put shortly:
as §1

In experiment [5] the test system is Escherichia coli. The experiment is described as follows: Antimicrobial activity against Escherichia coli KM75-84 harboring Gly153Arg mutation in rplC gene by agar dilution method in presence of 16 ug/ml polymyxin B nonapeptide. It is filed as functional. Put shortly: as §1
In experiment [6] the test system is Escherichia coli. The experiment is described as follows: Antimicrobial activity against Escherichia coli KM85-86 harboring Lys157Gln mutation in rplC gene by agar dilution method in presence of 16 ug/ml polymyxin B nonapeptide. It is filed as functional. A digest of the protocol:
as §1

Experiment [7] relates to Escherichia coli. The experiment is described as follows: Antimicrobial activity against Escherichia coli KM87-88 harboring Arg141Ser mutation in rplC gene by agar dilution method in presence of 16 ug/ml polymyxin B nonapeptide. It is filed as functional. A digest of the protocol:
as §1

Experiment [8] has as its system Escherichia coli. The experiment is described as follows: Antimicrobial activity against Escherichia coli KM89-94 harboring G2576U mutation in 23S rRNA by agar dilution method in presence of 16 ug/ml polymyxin B nonapeptide. The class given is functional. A digest of the protocol: as §1
The test system of experiment [9] is Staphylococcus aureus. The experiment is described as follows: Antimicrobial activity against Staphylococcus aureus KM187+198 harboring G2576U mutation in 23S rRNA by agar dilution method. The class given is functional. Put shortly: (§2)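 S. aureus MICs were determined by agar dilution per BSAC guidelines in Mueller-Hinton medium, without supplement.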
Experiment [10] relates to Staphylococcus aureus. The experiment is described as follows: Antimicrobial activity against Staphylococcus aureus NRS119 clinical isolate harboring G2576U mutation in 23S rRNA by agar dilution method. It is filed as functional. Put shortly:
as §2

Experiment [11] has as its system Staphylococcus aureus. The experiment is described as follows: Antimicrobial activity against Staphylococcus aureus NRS120 clinical isolate harboring G2576U mutation in 23S rRNA by agar dilution method. It is filed as functional. A digest of the protocol: as §2
Experiment [12] relates to Staphylococcus aureus. The experiment is described as follows: Antimicrobial activity against Staphylococcus aureus NRS121 clinical isolate harboring G2576U mutation in 23S rRNA by agar dilution method. The class given is functional. Put shortly:
as §2

In experiment [13] the test system is Escherichia coli. The experiment is described as follows: Antimicrobial activity against Escherichia coli KM69-73 harboring G2447U mutation in 23S rRNA by agar dilution method in presence of 16 ug/ml polymyxin B nonapeptide.
For experiment [14], the system named is Escherichia coli. The experiment is described as follows: Antimicrobial activity against tiamulin resistant Escherichia coli SQ110 by agar dilution method. It is filed as functional.
The test system of experiment [15] is Staphylococcus aureus. The experiment is described as follows: Antimicrobial activity against wild type Staphylococcus aureus RN4220 measured after 2 days of subculturing by agar dilution method. It is filed as functional. To be noted: RN4220, 48 h. A digest of the protocol: (§3)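 Resistant mutants were selected by serial subculture in Mueller-Hinton medium containing antibiotic, and time to emergence of resistance was recorded. MICs were determined by agar dilution per BSAC guidelines.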

The subject of experiment [16] is Staphylococcus aureus. The experiment is described as follows: Antimicrobial activity against mutS-expressing Staphylococcus aureus RN4220 measured after 1 day of subculturing by agar dilution method. The class given is functional. Particulars: RN4220, 24 h. A digest of the protocol:
as §3

In experiment [17] the test system is Staphylococcus aureus. The experiment is described as follows: Antimicrobial activity against tiamulin resistant Staphylococcus aureus 8325-4 after 1 day of subculturing by agar dilution method. The class given is functional. Particulars: 8325-4, 24 h. Put shortly: as §3
The subject of experiment [18] is Staphylococcus aureus. The experiment is described as follows: Antimicrobial activity against Staphylococcus aureus KM164-165 harboring Gly155Arg mutation in rplC gene by agar dilution method. The class given is functional. Put shortly:
as §2

Experiment [19] deals with Staphylococcus aureus. The experiment is described as follows: Antimicrobial activity against Staphylococcus aureus KM166-167 harboring Ser158Leu mutation in rplC gene by agar dilution method. It is filed as functional. Put shortly: as §2
Experiment [20] deals with Staphylococcus aureus. The experiment is described as follows: Antimicrobial activity against Staphylococcus aureus RN4220 by agar dilution method. The class given is functional. A digest of the protocol:
as §2

Experiment [21] has as its system Staphylococcus aureus. The experiment is described as follows: Antimicrobial activity against Staphylococcus aureus KM168 harboring Arg149Ser mutation in rplC gene by agar dilution method. It is filed as functional. Put shortly: as §2

SMILES strings stand for the structures. Values after ≈ are worked out from the molar mass of the structure shown.

For orientation: MIC means the lowest concentration that inhibits growth of the organism. For the compound `CC(=O)NC[C@H]1CN(c2ccc(N3CCOCC3)c(F)c2)C(=O)O1` [LINEZOLID], the MIC against Escherichia coli [1] amounted to 256 µg/mL (≈ 759 µM); in the experiment on Escherichia coli [2] it was 16 µg/mL; in the experiment on Escherichia coli [3] it was 64 µg/mL; with Escherichia coli [4], 64 µg/mL; in the experiment on Escherichia coli [5] it was 16 µg/mL; in the experiment with Escherichia coli [6] it was 16 µg/mL. Further, the minimal inhibitory concentration (MIC) turned out to be 16 µg/mL with Escherichia coli [7]; 64 µg/mL with Escherichia coli [8]; 64 µg/mL (≈ 190 µM) in the experiment on Staphylococcus aureus [9]; 64 µg/mL (≈ 190 µM) against Staphylococcus aureus [10]; 64 µg/mL (≈ 190 µM) against Staphylococcus aureus [11]; 64 µg/mL (≈ 190 µM) against Staphylococcus aureus [12]. Also, in the experiment on Escherichia coli [13], the MIC came to 64 µg/mL.
As for `C=C[C@]1(C)C[C@@H](OC(=O)CSCCN(CC)CC)[C@]2(C)[C@H](C)CC[C@]3(CCC(=O)[C@H]32)[C@@H](C)[C@@H]1O` [TIAMULIN], the MIC in the experiment on Escherichia coli [14] was 128 µg/mL (≈ 259 µM); in the experiment with Staphylococcus aureus [15] it was 1 µg/mL (≈ 2.03 µM); in the experiment with Staphylococcus aureus [16], 2 µg/mL (≈ 4.05 µM); against Staphylococcus aureus [17], 1 µg/mL (≈ 2.03 µM); in the experiment on Escherichia coli [2], 8 µg/mL; with Escherichia coli [3], 64 µg/mL. The minimal inhibitory concentration (MIC) in the experiment on Escherichia coli [4] stood at 64 µg/mL; in the experiment with Escherichia coli [5], 32 µg/mL; in the experiment on Escherichia coli [6] it was 32 µg/mL; in the experiment with Escherichia coli [7], 64 µg/mL; with Escherichia coli [8] it was 64 µg/mL; in the experiment with Staphylococcus aureus [18] it was 8 µg/mL (≈ 16.2 µM). Moreover, the MIC amounted to 16 µg/mL (≈ 32.4 µM) in the experiment on Staphylococcus aureus [19]; 1 µg/mL (≈ 2.03 µM) with Staphylococcus aureus [20]; 8 µg/mL (≈ 16.2 µM) against Staphylococcus aureus [21]; 16 µg/mL (≈ 32.4 µM) against Staphylococcus aureus [9]; 32 µg/mL (≈ 64.8 µM) with Staphylococcus aureus [10]; 32 µg/mL (≈ 64.8 µM) against Staphylococcus aureus [11]. Besides, the figures for the MIC in the experiment on Staphylococcus aureus [12] and with Escherichia coli [13] were 32 µg/mL (≈ 64.8 µM) and 64 µg/mL, respectively.
